The record followed here is ChEMBL document CHEMBL5150070, “Tricyclic SpiroLactams Kill Mycobacteria In Vitro and In Vivo by Inhibiting Type II NADH Dehydrogenases” (J Med Chem, 2022).

≈ marks a conversion by molar mass, not a printed value. Where only a bound is given, the exact number is not on record here.

For data set [1], the system named is Mycobacterium tuberculosis. Description: Bactericidal activity against Non-replicating Mycobacterium tuberculosis ss18b-lux model assessed as decrease in luminescence at 10 to 10000 nM. As to conditions: dose 10-10000 nM, TDE = time-dependent effect. Type of data set: functional, organism-based. The method, boiled down:
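Non-replicating streptomycin-starved 18b-lux (14-day starvation) diluted to OD600 0.15 in white 96-well plates with compound and incubated at 37°C. Luminescence read on days 1, 2, 5 and 7 and expressed relative to no-antibiotic controls (n ≥ 3).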

Data set [2] deals with Mycobacterium tuberculosis. The data set can be described thus: Antimycobacterial activity against Mycobacterium tuberculosis H37Rv infected in human A-THP1 macrophages assessed as viability of infected macrophages incubated for 96 hrs by fluorescence microplate assay. Format: functional, organism-based. The method, boiled down: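 THP-1 cells differentiated with 50 ng/mL PMA for 72 h, infected with log-phase H37Rv (MOI 10, 2 h), and extracellular bacteria killed with 50 µg/mL amikacin for 1 h. Cells detached and seeded at 5×10⁵/mL in RPMI-10% FBS with PMA onto pre-dispensed compound, 96 h at 37°C, 5% CO₂. Macrophage viability by 0.05% resazurin fluorescence.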

Data set [3] deals with Mycobacterium tuberculosis. The data set can be described thus: Bactericidal activity against Non-replicating Mycobacterium tuberculosis ss18b-lux assessed as decrease in colony forming unit measured at 1 uM after 1 weeks. Format: functional. The method, boiled down:
(§1)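 Streptomycin-dependent 18b-lux starved of streptomycin for 14 days (OD600 reset to 0.2 on days 7 and 13) to become non-replicating. Diluted to OD600 0.15 on dispensed compound and held at 37°C. On day 7, active wells plated on 7H11-OADC with 50 µg/mL streptomycin and incubated up to 8 weeks for cfu.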

Data set [4] can be described thus: Aqueous solubility of compound in pH 7.4 […]. Type of data set: physicochemical. As to conditions: buffer. The method, boiled down: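 A 10 mM DMSO stock was diluted 50-fold into PBS pH 7.4 or methanol and shaken gently for 24 h at room temperature. Samples were centrifuged, filtered (0.45 µm), diluted 50-fold in MeOH and analysed by LC-MS/MS. Solubility = (AUC PBS/AUC MeOH)×200. Run in triplicate.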

In another data set the test system is Pseudomonas aeruginosa. The data set can be described thus: Antibiotic activity against Pseudomonas aeruginosa POA1 assessed as reduction in bacterial cell growth by measuring resazurin reduction incubated for 6 days by fluorescence microplate based assay. Type of data set: functional. To be noted: POA1, 144 h, time 6 day.
Data set [5] relates to Mycobacteroides abscessus. Description: Antibiotic activity against Mycobacterium abscessus CIP104536, Smooth variant assessed as reduction in bacterial cell growth by measuring resazurin reduction incubated for 6 days by fluorescence microplate based assay. Format: functional. To be noted: 144 h, time 6 day. For orientation: Alamar Blue is a resazurin reagent that responds to reducing activity.

Data set [6] is described as follows: Octanol/PBS partition coefficient, logD of compound at pH 7.4 measured after 2 hrs by shake flask method. Type of data set: physicochemical. As to conditions: octanol/water, pH 7.4, 2 h. The method, boiled down: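 A 10 mM DMSO stock was diluted 50-fold into 1:1 octanol:PBS pH 7.4 and shaken gently for 2 h at room temperature. Each phase was diluted 50-fold in MeOH and quantified by LC-MS/MS. LogD = log of the octanol/PBS concentration ratio from mass signals. Run in triplicate.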

Another data set has as its system Klebsiella pneumoniae. Description: Antibiotic activity against Klebsiella pneumoniae LMG 2095 assessed as reduction in bacterial cell growth by measuring resazurin reduction incubated for 6 days by fluorescence microplate based assay. Type of data set: functional. As to conditions: LMG 2095, 144 h, time 6 day.
Data set [7] relates to Mycobacterium tuberculosis. Description: Antibiotic activity against Mycobacterium tuberculosis H37Rv assessed as reduction in bacterial cell growth by measuring resazurin reduction incubated for 6 days by fluorescence microplate based assay. Format: functional. As to conditions: 144 h, time 6 day.
A further data set deals with Bacillus subtilis. Description: Antibiotic activity against Bacillus subtilis ATCC6633 assessed as reduction in bacterial cell growth by measuring resazurin reduction incubated for 6 days by fluorescence microplate based assay. Format: functional. As to conditions: ATCC6633, 144 h, time 6 day.
Data set [8] addresses T1, Type II NADH:quinone oxidoreductase NdhA (Mycobacterium tuberculosis, UniProt P95200).
T1 sequence (P95200 whole entry): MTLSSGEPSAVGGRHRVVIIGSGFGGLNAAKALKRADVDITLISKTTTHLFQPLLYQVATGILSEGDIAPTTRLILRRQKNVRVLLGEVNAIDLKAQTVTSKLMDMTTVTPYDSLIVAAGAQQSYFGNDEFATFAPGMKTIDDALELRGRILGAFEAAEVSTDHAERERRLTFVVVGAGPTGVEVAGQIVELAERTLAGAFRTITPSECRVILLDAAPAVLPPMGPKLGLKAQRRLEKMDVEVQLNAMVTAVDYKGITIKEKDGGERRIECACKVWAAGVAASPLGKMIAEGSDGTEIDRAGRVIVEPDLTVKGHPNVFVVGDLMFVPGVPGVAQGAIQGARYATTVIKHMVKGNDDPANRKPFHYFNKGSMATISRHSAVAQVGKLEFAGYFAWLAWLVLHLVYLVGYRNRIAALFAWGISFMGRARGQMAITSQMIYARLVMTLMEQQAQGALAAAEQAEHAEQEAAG
Description: Inhibition of Mycobacterium smegmatis MC2 155 recombinant ndhA assessed as rate of NADH oxidation in the presence of an electron acceptor menadione. Also noted: species or system Mycolicibacterium smegmatis.

For another data set, the system named is Mycobacterium avium. The data set can be described thus: Antibiotic activity against Mycobacterium avium TMC 724, ATCC-25291 assessed as reduction in bacterial cell growth by measuring resazurin reduction incubated for 6 days by fluorescence microplate based assay. Format: functional. As to conditions: TMC 724, ATCC-25291, 144 h, time 6 day.
Another data set concerns Mycobacterium marinum. The data set can be described thus: Antibiotic activity against Mycobacterium marinum M strain assessed as reduction in bacterial cell growth by measuring resazurin reduction incubated for 6 days by fluorescence microplate based assay. Format: functional. As to conditions: 144 h, time 6 day.
For data set [9], the system named is Mycolicibacterium smegmatis. The data set can be described thus: Antibiotic activity against Mycobacterium smegmatis mc2155 assessed as reduction in bacterial cell growth by measuring resazurin reduction incubated for 6 days by fluorescence microplate based assay. Type of data set: functional. As to conditions: mc2155, 144 h, time 6 day.
The subject of another data set is Escherichia coli. The data set can be described thus: Antibiotic activity against Escherichia coli deltatolC BW25113 deltatolC assessed as reduction in bacterial cell growth by measuring resazurin reduction incubated for 6 days by fluorescence microplate based assay. Format: functional. To be noted: 144 h, time 6 day. The method, boiled down:
(§2)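 E. coli BW25113, E. coli ΔtolC and S. aureus SH1000 were cultured and tested in cation-adjusted Mueller Hinton II broth. Viability was read by adding resazurin and measuring resorufin fluorescence at Ex 530 nm / Em 590 nm.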

The subject of the next data set is Staphylococcus aureus. The data set can be described thus: Antibiotic activity against Staphylococcus aureus SH1000 assessed as reduction in bacterial cell growth by measuring resazurin reduction incubated for 6 days by fluorescence microplate based assay. Format: functional. To be noted: SH1000, 144 h, time 6 day. The method, boiled down: as §2
Data set [10] concerns Mycobacteroides abscessus. The data set can be described thus: Antibiotic activity against Mycobacterium abscessus CIP104536, Rough variant assessed as reduction in bacterial cell growth by measuring resazurin reduction incubated for 6 days by fluorescence microplate based assay. Format: functional. To be noted: 144 h, time 6 day.
For the next data set, the system named is Acinetobacter baumannii. The data set can be described thus: Antibiotic activity against Acinetobacter baumannii LMG-17978 assessed as reduction in bacterial cell growth by measuring resazurin reduction incubated for 6 days by fluorescence microplate based assay. Format: functional. As to conditions: LMG-17978, 144 h, time 6 day.
For data set [11], the system named is Mycobacterium tuberculosis. The data set can be described thus: Bactericidal activity against Non-replicating Mycobacterium tuberculosis ss18b-lux assessed as decrease in colony forming unit measured at 0.6 uM after 1 weeks. Type of data set: functional. The method, boiled down:
as §1

`COc1nc2ccc(Br)cc2cc1[C@@H](c1ccccc1)[C@@](O)(CCN(C)C)c1cccc2ccccc12` [BEDAQUILINE]: the Activity result is “Tde” in [1] and 1 log10CFU in data set [3]. Further, the 50% inhibitory concentration (IC50) in [2] was 34 nM.

Compound `CC(C)[C@H]1CO[C@]23CCN(Cc4ccccc4)C[C@H]2CCC(=O)N13` gave a solubility in data set [4] of 178 µM (≈ 58.5 µg/mL). Further, the minimal inhibitory concentration (MIC) in the data set with Pseudomonas aeruginosa was above 100 µM; in data set [5], at least 100 µM; in the data set on Klebsiella pneumoniae it was above 100 µM; in data set [7], 3.2 µM (≈ 1.05 µg/mL); in the data set on Bacillus subtilis, above 100 µM; with Mycobacterium avium it was 13.1 µM (≈ 4.3 µg/mL). Also, the minimum inhibitory concentration (MIC) with Mycobacterium marinum was 6.3 µM (≈ 2.07 µg/mL); in [9], 29.2 µM (≈ 9.59 µg/mL); with Escherichia coli, above 100 µM; with Staphylococcus aureus it was above 100 µM; in data set [10], at least 100 µM; in the data set with Acinetobacter baumannii, above 100 µM. Further, in [6], the logD worked out at 2.7. Moreover, the figures for the IC50 in [2] and in data set [8] were 8200 nM and 980 nM, respectively.

`CO[C@H]1/C=C/O[C@@]2(C)Oc3c(C)c(O)c4c(O)c(c(/C=N/N5CCN(C)CC5)c(O)c4c3C2=O)NC(=O)/C(C)=C\C=C\[C@H](C)[C@H](O)[C@@H](C)[C@@H](O)[C@@H](C)[C@H](OC(C)=O)[C@@H]1C` [RIFAMPIN]: the Activity result is “Tde” in data set [1] and 1 log10CFU in [11]. The half-maximal inhibitory concentration (IC50) in data set [2] amounted to 91 nM.

For orientation: IC50 means the concentration that inhibits the measured activity by half. One may read the solubility as the concentration that dissolves in the medium under given conditions. Lower therefore signals little dissolved substance. Broadly, the MIC is the smallest concentration in the dilution series that meets the test's criterion for growth inhibition. The logD is lipophilicity at a set pH, counting ionised and neutral species. Low readings indicate lower lipophilicity, high ones higher lipophilicity.
